Assays:
[1] = HPLC capacity factor (k') (artificial membrane chromatography); type: ADME
Method in brief: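 Immobilized artificial membrane (IAM) column; mobile phase 10 mM sodium phosphate pH 6.4 in 25% aqueous propylene glycol, 2 mL/min. Samples at 100 µg/mL in mobile phase, UV detection 220 nm, KI as void marker. k' of each compound divided by mean k' of a reference standard injected before and after each set of five compounds; reported as relative k' (log for comparisons).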

[2] = Mean peak APTT value was evaluated on rats by intracolonic instillation of a 25% aqueous propylene glycol solution of heparin (25 mg/kg) and compound (50 mg/kg).; type: functional, Rattus norvegicus

Which “Log relative k'” value [1] does the source give for O=C(O)CCCCCCCNC(=O)c1cccs1 here?
The value was 0.9.

What about the “Mean peak APTT” value [2] of the same compound?
The value was 22.

Which “Log relative k'” value [1] does the source give for O=C(O)CCCCCCCNC(=O)C/C=C/c1ccccc1 here?
The value was 0.7.

And the “Mean peak APTT” value [2]?
The value was 73.

With O=C(O)CCCCCCCNC(=O)c1c(F)cccc1Cl as the compound, how does the “Log relative k'” value [1] read?
The value was 0.23.

And the “Mean peak APTT” value [2]?
Its value is 23.

Which “Log relative k'” value [1] does the source give for O=C(O)CCCCCCCNC(=O)c1ccccn1 here?
Its value is -0.52.

And the “Mean peak APTT” value [2]?
Its value is 23.

With O=C(O)CCCCCCCNC(=O)c1cccnc1O as the compound, how does the “Log relative k'” value [1] read?
The value was 0.9.

And the “Mean peak APTT” value [2]?
Its value is 22.

Which results are given for O=C(O)CCCCCNC(=O)c1ccc(Cl)cc1O?
Log relative k' [1]: 0.26; Mean peak APTT [2]: 40

For O=C(O)CCCCCCCNC(=O)c1ccccc1, which “Log relative k'” value [1] is on record?
Its value is 0.09.

What about the “Mean peak APTT” value [2] of the same compound?
Its value is 21.

With O=C(O)CCCCCCCNC(=O)c1ccc(O)cc1 as the compound, how does the “Log relative k'” value [1] read?
Its value is -0.04.

What about the “Mean peak APTT” value [2] of the same compound?
The value was 27.

For O=C(O)CCCCCCCNC(=O)c1cc(O)cc(O)c1, which “Log relative k'” value [1] is on record?
The value was -0.06.

What about the “Mean peak APTT” value [2] of the same compound?
The value was 20.

Which “Log relative k'” value [1] does the source give for O=C(O)CCCCCCCNC(=O)c1ccc([N+](=O)[O-])cc1O here?
The value was 1.11.

What about the “Mean peak APTT” value [2] of the same compound?
The value was 36.

Which results are given for COc1ccccc1C(=O)NCCCCCCCC(=O)O?
Log relative k' [1]: 0.33; Mean peak APTT [2]: 26

With O=C(O)CCCCCCCNC(=O)c1ccc(I)cc1 as the compound, how does the “Log relative k'” value [1] read?
Its value is 0.97.

What about the “Mean peak APTT” value [2] of the same compound?
The value was 23.

Which “Log relative k'” value [1] does the source give for O=C(O)CCCCCCCNC(=O)c1ccccc1Cl here?
The value was 0.18.

What about the “Mean peak APTT” value [2] of the same compound?
The value was 23.

Which “Log relative k'” value [1] does the source give for Cc1ccc(C(=O)NCCCCCCCC(=O)O)c(O)c1 here?
Its value is 1.05.

What about the “Mean peak APTT” value [2] of the same compound?
Its value is 37.

Which “Log relative k'” value [1] does the source give for Cc1ccccc1C(=O)NCCCCCCCC(=O)O here?
The value was 0.45.

And the “Mean peak APTT” value [2]?
The value was 25.

With O=C(O)CCCCCCCNC(=O)c1cccc(O)c1 as the compound, how does the “Log relative k'” value [1] read?
The value was 0.

What about the “Mean peak APTT” value [2] of the same compound?
Its value is 23.

With O=C(O)CCCCCCCNC(=O)c1ccccc1F as the compound, how does the “Log relative k'” value [1] read?
The value was 0.11.

And the “Mean peak APTT” value [2]?
The value was 25.

Which “Log relative k'” value [1] does the source give for O=C(O)CCCCCCCNC(=O)c1cc2ccccc2cc1O here?
Its value is 1.7.

And the “Mean peak APTT” value [2]?
The value was 71.

For O=C(O)CCCCCCCCCCCNC(=O)C/C=C/c1ccccc1, which “Log relative k'” value [1] is on record?
Its value is 2.29.

What about the “Mean peak APTT” value [2] of the same compound?
The value was 41.

What does the source list for O=C(O)CCCCCCCNC(=O)c1cccc(I)c1?
Log relative k' [1]: 1.05; Mean peak APTT [2]: 39

For O=C(O)CCCCCCCNC(=O)c1cccc(O)c1O, which “Log relative k'” value [1] is on record?
The value was 0.46.

With O=C(O)CCCCCCCNC(=O)c1ccc(Br)cc1 as the compound, how does the “Log relative k'” value [1] read?
Its value is 0.76.

What about the “Mean peak APTT” value [2] of the same compound?
Its value is 60.

For O=C(O)CCCNC(=O)c1ccccc1O, which “Log relative k'” value [1] is on record?
The value was -0.41.

And the “Mean peak APTT” value [2]?
The value was 25.

Which “Log relative k'” value [1] does the source give for O=C(O)CCCCCCCNC(=O)c1ccc(Cl)cc1O here?
The value was 1.43.

And the “Mean peak APTT” value [2]?
The value was 94.

For O=C(O)CCCCCCCCCCCNC(=O)c1ccccc1O, which “Log relative k'” value [1] is on record?
The value was 2.32.

And the “Mean peak APTT” value [2]?
The value was 44.

With O=C(O)CCCCCCCNC(=O)c1cc(O)ccc1O as the compound, how does the “Log relative k'” value [1] read?
Its value is 0.51.

What about the “Mean peak APTT” value [2] of the same compound?
The value was 25.

What does the source list for O=C(O)CCCCCCCNC(=O)C1CCCN1 (stereo not given)?
Log relative k' [1]: -0.28; Mean peak APTT [2]: 25

With O=C(O)CCCCCCCNC(=O)c1cc(Br)ccc1O as the compound, how does the “Log relative k'” value [1] read?
Its value is 1.54.

And the “Mean peak APTT” value [2]?
Its value is 111.

Which “Log relative k'” value [1] does the source give for O=C(O)CCCCCCCNC(=O)c1ccc(F)cc1 here?
The value was 0.23.

What about the “Mean peak APTT” value [2] of the same compound?
The value was 31.

What does the source list for Cc1cccc(C(=O)NCCCCCCCC(=O)O)c1O?
Log relative k' [1]: 1.23; Mean peak APTT [2]: 27

For O=C(O)CCCCCCCNC(=O)c1ccc(O)cc1O, which “Log relative k'” value [1] is on record?
Its value is 0.65.

And the “Mean peak APTT” value [2]?
The value was 37.

Which “Log relative k'” value [1] does the source give for O=C(O)CCCCCCCNC(=O)c1cc2ccccc2oc1=O here?
The value was 0.81.

And the “Mean peak APTT” value [2]?
The value was 34.

Which “Log relative k'” value [1] does the source give for O=C(O)CCCCCCCNC(=O)c1c(O)cccc1O here?
The value was 1.12.

What about the “Mean peak APTT” value [2] of the same compound?
Its value is 42.

For O=C(O)CCCCCCCCNC(=O)C/C=C/c1ccccc1, which “Log relative k'” value [1] is on record?
The value was 0.69.

What about the “Mean peak APTT” value [2] of the same compound?
The value was 140.

Which “Log relative k'” value [1] does the source give for O=C(O)CCCCCCCNC(=O)c1cccc(F)c1 here?
Its value is 0.29.

And the “Mean peak APTT” value [2]?
The value was 35.

Which “Log relative k'” value [1] does the source give for O=C(O)CCCCCCCCNC(=O)c1ccccc1O here?
Its value is 1.04.

And the “Mean peak APTT” value [2]?
The value was 163.

For COc1ccc(C(=O)NCCCCCCCC(=O)O)c(O)c1, which “Log relative k'” value [1] is on record?
Its value is 0.92.

What about the “Mean peak APTT” value [2] of the same compound?
Its value is 76.

What does the source list for O=C(O)CCCCCCCNC(=O)c1ccc(Cl)c([N+](=O)[O-])c1?
Log relative k' [1]: 0.94; Mean peak APTT [2]: 34

What does the source list for O=C(O)CCCCCCCNC(=O)c1ccccc1C(=O)O?
Log relative k' [1]: -1; Mean peak APTT [2]: 23

Which results are given for O=C(O)CCCCCCCCCNC(=O)c1ccccc1O?
Log relative k' [1]: 1.43; Mean peak APTT [2]: 153

What does the source list for O=C(O)CCCCNC(=O)c1ccccc1O?
Log relative k' [1]: -0.18; Mean peak APTT [2]: 26

Which results are given for O=C(O)CCCCCCNC(=O)C/C=C/c1ccccc1?
Log relative k' [1]: 0.36; Mean peak APTT [2]: 39

What does the source list for O=C(O)CCCCCCCCCCNC(=O)c1ccc2ccccc2c1O?
Log relative k' [1]: > 2.5; Mean peak APTT [2]: 26

For Nc1ccccc1C(=O)NCCCCCCCC(=O)O, which “Log relative k'” value [1] is on record?
The value was 0.02.

And the “Mean peak APTT” value [2]?
Its value is 24.

Which “Log relative k'” value [1] does the source give for O=C(O)CCCCCCNC(=O)c1ccccc1O here?
The value was 0.37.

And the “Mean peak APTT” value [2]?
The value was 56.

Which results are given for COc1ccccc1/C=C/CC(=O)NCCCCCCCCC(=O)O?
Log relative k' [1]: 0.89; Mean peak APTT [2]: 56

For O=C(O)CCCCCCCNC(=O)C1CCCCC1, which “Log relative k'” value [1] is on record?
The value was 0.15.

And the “Mean peak APTT” value [2]?
The value was 34.

Which results are given for COc1cc(Cl)ccc1C(=O)NCCCCCCCC(=O)O?
Log relative k' [1]: 0.79; Mean peak APTT [2]: 75

Which results are given for O=C(O)CCCCCCCNC(=O)c1cccnc1Cl?
Log relative k' [1]: -0.53; Mean peak APTT [2]: 30

For O=C(O)CCCCCCCNC(=O)c1ccc([N+](=O)[O-])cc1, which “Log relative k'” value [1] is on record?
Its value is 0.44.

What about the “Mean peak APTT” value [2] of the same compound?
Its value is 33.

Which “Log relative k'” value [1] does the source give for O=C(O)CCCCCCCNC(=O)c1ccccc1OC(F)(F)F here?
Its value is -0.64.

What about the “Mean peak APTT” value [2] of the same compound?
The value was 23.

Which results are given for O=C(O)CCCCCCCNC(=O)c1cc([N+](=O)[O-])ccc1Cl?
Log relative k' [1]: 0.25; Mean peak APTT [2]: 23

For O=C(O)CCCCCCCNC(=O)c1c(F)c(F)c(F)c(F)c1F, which “Log relative k'” value [1] is on record?
Its value is 0.41.

What about the “Mean peak APTT” value [2] of the same compound?
The value was 22.

Which “Log relative k'” value [1] does the source give for O=C(O)CCCCCCCNC(=O)c1ccccc1I here?
Its value is 0.35.

What about the “Mean peak APTT” value [2] of the same compound?
Its value is 22.

What does the source list for O=C(O)CCCCCCCNC(=O)c1ccc(Cl)cc1?
Log relative k' [1]: 0.65; Mean peak APTT [2]: 37

Which “Log relative k'” value [1] does the source give for Cc1ccc(O)c(C(=O)NCCCCCCCC(=O)O)c1 here?
Its value is 1.03.

What about the “Mean peak APTT” value [2] of the same compound?
The value was 56.

What does the source list for O=C(O)CCNC(=O)c1ccccc1O?
Log relative k' [1]: -0.63; Mean peak APTT [2]: 22

With O=C(O)CCCCCNC(=O)c1ccccc1O as the compound, how does the “Log relative k'” value [1] read?
Its value is 0.04.

What about the “Mean peak APTT” value [2] of the same compound?
Its value is 24.

With O=C(O)CCCCCCCCCCNC(=O)c1ccccc1O as the compound, how does the “Log relative k'” value [1] read?
Its value is 1.88.

What about the “Mean peak APTT” value [2] of the same compound?
The value was 51.

For O=C(O)CCCCCCCNC(=O)c1ccccc1Br, which “Log relative k'” value [1] is on record?
The value was 0.24.

And the “Mean peak APTT” value [2]?
The value was 21.

For O=C(O)CCCCCCCNC(=O)c1cc(Cl)ccc1O, which “Log relative k'” value [1] is on record?
The value was 0.81.

What about the “Mean peak APTT” value [2] of the same compound?
Its value is 56.

Which results are given for COc1ccccc1C(=O)NCCCCCC(=O)O?
Log relative k' [1]: -0.47; Mean peak APTT [2]: 27

With O=C(O)CCCCCCCNC(=O)Cc1ccccc1O as the compound, how does the “Log relative k'” value [1] read?
Its value is 0.12.

And the “Mean peak APTT” value [2]?
The value was 21.

What does the source list for COc1cc([N+](=O)[O-])ccc1C(=O)NCCCCCCCC(=O)O?
Log relative k' [1]: -0.55; Mean peak APTT [2]: 25

For O=C(O)CCCCCCCNC(=O)c1cc(I)ccc1O, which “Log relative k'” value [1] is on record?
Its value is 1.72.

What about the “Mean peak APTT” value [2] of the same compound?
The value was 32.

What does the source list for O=C(O)CCCCCCCNC(=O)c1ccc2ccccc2c1O?
Log relative k' [1]: 2.1; Mean peak APTT [2]: 31

With O=C(O)CCCCCCCNC(=O)c1ccccc1O [SALCAPROZIC ACID] as the compound, how does the “Log relative k'” value [1] read?
The value was 0.68.

And the “Mean peak APTT” value [2]?
The value was 125.

Which “Log relative k'” value [1] does the source give for O=C(O)CNC(=O)c1ccccc1O [SALICYLURIC ACID] here?
The value was -0.68.

And the “Mean peak APTT” value [2]?
Its value is 28.

— ChEMBL document CHEMBL1131318, “Synthesis and evaluation of compounds that facilitate the gastrointestinal absorption of heparin” (J Med Chem, 1998)
